“And” between values parts separate entries of the source, which are not always exact repeats. Equal entries are not always repeated. The source made the active and inactive calls.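 How the source made its calls: active means fitted curve reaching 40% activation at or below the top valid tested dose; inactive means the rest, or activity counter to the expected direction.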
Columns and labels:
[1] = test system: U2OS HRE-luciferase reporter, luminescence, HIF pathway activation; experiment: HIF pathway activators in reporter cells, dose response, cell-based, U2OS HRE-luciferase, luminescence, dry powder, set 3 (AID 493180)
Method in brief: (§1)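 material = U2OS 3xHRE-luciferase reporter cells | compound = 8-point series in 3-fold steps, 7.5 mM top stock | detection = Steady-Glo luminescence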

[2] = as above; conditions: U2OS HRE-luciferase reporter, luminescence, HIF pathway activation; at 38 µM (top of the series)
Method in brief: as §1

SMILES	AC40 [1]	activation [2]
c1ccc(-c2nnc(-c3ccccn3)nc2Nc2cnc3ccccc3n2)cc1	7.45 µM	–
c1ccc(-c2nnc(-c3ccccn3)nc2N2CCC(N3CCOCC3)CC2)cc1	7.47 µM	–
CN(C)c1nc(-c2ccccn2)nnc1-c1ccccc1	12.9 µM	–
Cc1cccc(Nc2nc(-c3ccccn3)nnc2-c2ccccc2)n1	14.2 µM	–
c1ccc(-c2nnc(-c3ccccn3)nc2NCCN2CCOCC2)cc1	15.3 µM	–
O=C(Nc1ncc2ccccc2n1)c1cc(-c2ccccc2)on1	–	2.48% (inactive)
CC(C)(C)OC(=O)N1CCN(Cc2ccc(O)c3ncccc23)CC1	> 4.6 µM (inactive)	–
c1ccc(-c2cccc(CNc3nc(-c4ccccn4)nnc3-c3ccccc3)c2)cc1	1 µM	–
CC(Nc1nc(-c2ccccn2)nnc1-c1ccccc1)c1ccccc1 (stereo not drawn)	1.94 µM	–
c1ccc(-c2nnc(Nc3nc(-c4ccccn4)nnc3-c3ccccc3)s2)cc1	25.3 µM	–
Oc1ccc(CNC2Cc3ccccc3C2)c2cccnc12	> 38 µM (inactive)	–
O=C(NCC1CC1)c1cc(-c2ccccc2)on1	31 µM	–
Oc1ccc(CN2CCC(Cc3ccccc3)CC2)c2cccnc12	–	22.2% (inactive)
c1ccc(-c2nnc(-c3ccccn3)nc2NCc2ccccn2)cc1	22 µM	–
c1ccc(-c2nnc(-c3ccccn3)nc2N2CCC(C3CCCCC3)C2)cc1 (stereo not drawn)	1.5 µM	–
Oc1ccc(CNC2CCc3ccccc32)c2cccnc12 (stereo not drawn)	–	11.5% (inactive)
O=C(NCC1CCCCC1)c1cc(-c2ccccc2)on1	–	3.45% (inactive)
c1ccc(-c2nnc(-c3ccccn3)nc2N2CCC(c3ccccc3)C2)cc1 (stereo not drawn)	2.54 µM	–
Cc1cccc(CNC(=O)c2cc(-c3ccccc3)on2)c1	–	-1.13% (inactive)
Oc1ccc(CN2CCC3CCCCC3C2)c2cccnc12 (stereo not drawn)	34.8 µM	–
O=C(NCCCO)c1cc(-c2ccccc2)on1	> 38 µM (inactive)	–
c1ccc(-c2nnc(-c3ccccn3)nc2NCc2cccnc2)cc1	16.3 µM	–

SMILES	AC40 [1]	activation [2]
O=C(Nc1cnc2ccccc2c1)c1cc(-c2ccccc2)on1	–	0.049% (inactive)
CCCCNC(=O)c1cc(-c2ccccc2)on1	> 38 µM (inactive)	–
Cc1ccc(CNc2nc(-c3ccccn3)nnc2-c2ccccc2)cc1C	2.12 µM	–
O=C(Nc1nc(-c2ccccc2)cs1)c1cc(-c2ccccc2)on1	> 4.6 µM (inactive)	–
c1ccc(-c2ccc(CNc3nc(-c4ccccn4)nnc3-c3ccccc3)cc2)cc1	1.09 µM	–
O=C(c1cc(-c2ccccc2)on1)N1CCC(CO)CC1	> 4.6 µM (inactive)	–
O=C(Nc1nnc(-c2ccccc2)s1)c1cc(-c2ccccc2)on1	–	0.329% (inactive)
OCCCNc1nc(-c2ccccn2)nnc1-c1ccccc1	22.2 µM	–
COc1ccccc1N1CCN(Cc2ccc(O)c3ncccc23)CC1	> 38 µM (inactive)	–
Cn1c(-c2ccccc2)cnc1NC(=O)c1cc(-c2ccccc2)on1	–	0.636% (inactive)
O=C(NCCN1CCOCC1)c1cc(-c2ccccc2)on1	> 38 µM (inactive)	–
O=C(c1cc(-c2ccccc2)on1)N1CCc2cccnc21	> 4.6 µM (inactive)	–
CC1CN(Cc2ccc(O)c3ncccc23)CC(C)O1 (stereo not drawn)	–	2.27% (inactive)
CN1CCN(c2nc(-c3ccccn3)nnc2-c2ccccc2)CC1	21.7 µM	–
O=C(NC1CCc2ccccc2C1)c1cc(-c2ccccc2)on1 (stereo not drawn)	–	-0.627% (inactive)
c1ccc(-c2nnc(-c3ccccn3)nc2NCC2CCCCC2)cc1	3.5 µM	–
c1ccc(-c2nnc(-c3ccccn3)nc2NCC2CCOCC2)cc1	22.8 µM	–
O=C(NCCCn1ccnc1)c1cc(-c2ccccc2)on1	28.9 µM	–
Clc1cccc(CNc2nc(-c3ccccn3)nnc2-c2ccccc2)c1	2.21 µM	–
c1ccc(-c2nnc(-c3ccccn3)nc2NCCc2ccccn2)cc1	12.5 µM	–
Cn1c(NC(=O)c2cc(-c3ccccc3)on2)nc2ccccc21	–	0.384% (inactive)
c1ccc(CCNc2nc(-c3ccccn3)nnc2-c2ccccc2)cc1	2.69 µM	–

SMILES	AC40 [1]	activation [2]
Cn1c(-c2ccccc2)cnc1Nc1nc(-c2ccccn2)nnc1-c1ccccc1	5.83 µM	–
Cc1cccc(CNc2nc(-c3ccccn3)nnc2-c2ccccc2)c1	4.5 µM	–
Cc1ccccc1CNc1nc(-c2ccccn2)nnc1-c1ccccc1	5.58 µM	–
O=C(c1cc(-c2ccccc2)on1)N1CCC(N2CCOCC2)CC1	> 4.6 µM (inactive)	–
c1ccc(-c2nnc(-c3ccccn3)nc2NCCCN2CCOCC2)cc1	7.33 µM	–
O=C(NCCN1CCCCC1)c1cc(-c2ccccc2)on1	2.5 µM	–
O=C(NCCCN1CCOCC1)c1cc(-c2ccccc2)on1	> 38 µM (inactive)	–
c1ccc(CNc2nc(-c3ccccn3)nnc2-c2ccccc2)cc1	5.63 µM	–
OCC1CCN(Cc2ccc(O)c3ncccc23)CC1	> 4.6 µM (inactive)	–
OCC1CCN(c2nc(-c3ccccn3)nnc2-c2ccccc2)CC1	21.1 µM	–
Cc1cccc(NC(=O)c2cc(-c3ccccc3)on2)n1	–	1.4% (inactive)
c1ccc(-c2nnc(-c3ccccn3)nc2Nc2nc3ccccc3s2)cc1	5.89 µM	–
O=C(c1cc(-c2ccccc2)on1)N1CCN(c2ccncc2)CC1	–	-1.02% (inactive)
c1ccc(-c2csc(Nc3nc(-c4ccccn4)nnc3-c3ccccc3)n2)cc1	1.39 µM	–
Cc1ccccc1CNC(=O)c1cc(-c2ccccc2)on1	–	1.28% (inactive)
Cc1ccc(Nc2nc(-c3ccccn3)nnc2-c2ccccc2)cn1	13.6 µM	–
CN(C)CCNC(=O)c1cc(-c2ccccc2)on1	–	1.68% (inactive)
CC(C)(C)CCNc1nc(-c2ccccn2)nnc1-c1ccccc1	3.2 µM and 1.8 µM	–
c1ccc(-c2cnc(Nc3nc(-c4ccccn4)nnc3-c3ccccc3)s2)cc1	> 4.6 µM (inactive)	–
O=C(c1cc(-c2ccccc2)on1)N1CCC(N2CCCC2)CC1	–	0.044% (inactive)
O=C(Nc1nc2ccccc2s1)c1cc(-c2ccccc2)on1	> 1.5 µM (inactive)	–
O=C(NCc1ccccc1)c1cc(-c2ccccc2)on1	–	0.892% (inactive)

SMILES	AC40 [1]	activation [2]
N#CC1(c2ccccc2)CCN(Cc2ccc(O)c3ncccc23)CC1	–	6.8% (inactive)
O=C(Nc1cn2ccccc2n1)c1cc(-c2ccccc2)on1	> 4.6 µM (inactive)	–
C[C@@H](Nc1nc(-c2ccccn2)nnc1-c1ccccc1)C1CCCCC1	5.21 µM	–
CN1CCN(C(=O)c2cc(-c3ccccc3)on2)CC1	–	-0.645% (inactive)
CC(C)(C)c1ccc(CNc2nc(-c3ccccn3)nnc2-c2ccccc2)cc1	2.15 µM	–
O=C(Nc1ccc2ccccc2n1)c1cc(-c2ccccc2)on1	> 4.6 µM (inactive)	–
C[C@H](Nc1nc(-c2ccccn2)nnc1-c1ccccc1)C1CCCCC1	2.59 µM	–
C=CCNc1nc(-c2ccccn2)nnc1-c1ccccc1	7.74 µM	–
COc1cccc(CNc2nc(-c3ccccn3)nnc2-c2ccccc2)c1	2.83 µM	–
Cc1ccc(CNC(=O)c2cc(-c3ccccc3)on2)cc1	–	-0.867% (inactive)
Oc1ccc(CN2CCc3ccccc3C2)c2cccnc12	14.1 µM	1.34% (inactive)
c1ccc(-c2nnc(-c3ccccn3)nc2N2CCN(c3ccncc3)CC2)cc1	4.63 µM	–
c1ccc(-c2nnc(-c3ccccn3)nc2NCC2CC2)cc1	7.63 µM	–
Cc1ccc(NC(=O)c2cc(-c3ccccc3)on2)cn1	–	1.37% (inactive)
C[C@@H](Nc1nc(-c2ccccn2)nnc1-c1ccccc1)c1ccccc1	5.22 µM	–
O=C(Nc1ncc(-c2ccccc2)o1)c1cc(-c2ccccc2)on1	–	-0.837% (inactive)
Cc1ccc(CNc2nc(-c3ccccn3)nnc2-c2ccccc2)cc1	3.58 µM	–
CC(C)(C)CCNC(=O)c1cc(-c2ccccc2)on1	–	19.3% (inactive)
COc1ccc(CNc2nc(-c3ccccn3)nnc2-c2ccccc2)cc1	3.7 µM	–
O=C(NCCCCO)c1cc(-c2ccccc2)on1	12 µM	–
O=C(NC1Cc2ccccc2C1)c1cc(-c2ccccc2)on1	–	2.88% (inactive)

Reference: PubChem BioAssay AID493180 (Broad Institute, 2011)
